# Test results: ChEMBL document CHEMBL1132575 (J Med Chem, 1999)
# pEC50, pKi: −log10 of the molar value.
# Legend:
# [1] = molecular target: T1, 5-hydroxytryptamine receptor 1D (Homo sapiens, UniProt P28221); assay: Intrinsic activity for 5-hydroxytryptamine 1D receptor; format: functional
# Outline: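 Agonism measured as inhibition of forskolin-stimulated adenylyl cyclase in cell lines expressing the human 5-HT1D receptor.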
# [2] = molecular target: T1, 5-hydroxytryptamine receptor 1D; assay: In vitro receptor binding affinity for cloned human 5-hydroxytryptamine 1D receptor
# Outline: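 Radioligand binding assay in cell lines expressing the human 5-HT1D receptor; affinity reported as Ki values. Further procedural detail is referenced to earlier work.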
# [3] = molecular target: T2, 5-hydroxytryptamine receptor 1A (Homo sapiens, UniProt P08908); assay: In vitro receptor binding affinity for cloned human 5-hydroxytryptamine 1A receptor
# T2 sequence (P08908 whole entry): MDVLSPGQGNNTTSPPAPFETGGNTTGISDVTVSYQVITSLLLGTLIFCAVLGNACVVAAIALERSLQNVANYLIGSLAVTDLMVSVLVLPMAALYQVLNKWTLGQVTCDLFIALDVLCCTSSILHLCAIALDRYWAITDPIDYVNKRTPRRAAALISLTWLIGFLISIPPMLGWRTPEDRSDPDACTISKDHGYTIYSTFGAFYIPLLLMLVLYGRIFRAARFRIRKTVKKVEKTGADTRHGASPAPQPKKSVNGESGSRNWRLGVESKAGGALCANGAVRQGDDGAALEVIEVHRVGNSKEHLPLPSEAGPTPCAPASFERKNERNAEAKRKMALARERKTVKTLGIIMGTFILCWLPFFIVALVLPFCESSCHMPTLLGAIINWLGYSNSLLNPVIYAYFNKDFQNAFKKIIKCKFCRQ
# [4] = molecular target: 5-hydroxytryptamine receptor 1B (Homo sapiens, UniProt P28222); assay: In vitro receptor binding affinity for cloned human 5-hydroxytryptamine 1B receptor
# [5] = molecular target: T1, 5-hydroxytryptamine receptor 1D; assay: Ability to inhibit forskolin-stimulated adenylate cyclase in a cell line expressing human 5-hydroxytryptamine 1D receptor; format: functional
# T1 sequence (P28221 whole entry): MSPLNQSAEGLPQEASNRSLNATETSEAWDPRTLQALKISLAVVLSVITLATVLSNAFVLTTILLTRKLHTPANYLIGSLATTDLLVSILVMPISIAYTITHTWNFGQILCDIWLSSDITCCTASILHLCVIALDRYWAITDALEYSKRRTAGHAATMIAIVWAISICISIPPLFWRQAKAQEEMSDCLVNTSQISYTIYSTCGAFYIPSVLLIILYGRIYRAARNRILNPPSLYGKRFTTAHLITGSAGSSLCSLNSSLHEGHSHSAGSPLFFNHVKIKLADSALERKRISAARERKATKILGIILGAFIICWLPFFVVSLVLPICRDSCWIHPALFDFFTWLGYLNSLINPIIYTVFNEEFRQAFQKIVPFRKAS
# Sequence of 5-hydroxytryptamine receptor 1B (P28222 whole entry): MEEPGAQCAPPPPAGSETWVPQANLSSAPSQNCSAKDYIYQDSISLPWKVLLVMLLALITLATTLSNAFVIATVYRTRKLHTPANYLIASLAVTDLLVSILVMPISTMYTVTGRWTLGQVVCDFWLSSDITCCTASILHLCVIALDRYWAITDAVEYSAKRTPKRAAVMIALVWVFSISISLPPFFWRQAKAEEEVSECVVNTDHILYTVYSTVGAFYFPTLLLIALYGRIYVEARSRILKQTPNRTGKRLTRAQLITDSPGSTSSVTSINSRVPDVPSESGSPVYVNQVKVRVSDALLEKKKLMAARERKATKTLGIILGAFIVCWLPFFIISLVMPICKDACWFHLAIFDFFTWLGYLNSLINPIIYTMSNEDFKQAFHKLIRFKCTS
Compound,pKi [2],other results
CN(C)CCc1c[nH]c2ccc(Cn3cncn3)cc12,,Emax [1]: 97%
NCCc1c[nH]c2ccc(C3CCCCC3)cc12,8.47,
CN(C)CCc1c[nH]c2ccc(C(C)(C)C)cc12,9.36,
Cc1ccc2[nH]cc(CCN)c2c1,8.19,
NCCc1c[nH]c2ccc(C3CCCC3)cc12,8.77,
CCCN(CCC)CCc1c[nH]c2ccc(C(C)(C)C)cc12,7.97,
CCc1ccc2[nH]cc(CCN)c2c1,8.43,
CC(C)(C)c1ccc2[nH]cc(CCN)c2c1,9.22,
CNS(=O)(=O)Cc1ccc2[nH]cc(CCN(C)C)c2c1,,Emax [1]: 93%
CNS(=O)(=O)CCc1ccc2[nH]cc(C3CCN(C)CC3)c2c1,8.64,pKi [3]: 7.35; Emax [1]: 100%; pKi [4]: 8.48; pEC50 [5]: 8.80
CNCCc1c[nH]c2ccc(C(C)(C)C)cc12,9.35,pKi [3]: 8.21; Emax [1]: 100%; pKi [4]: 8.72; pEC50 [5]: 9.66
CC(C)c1ccc2[nH]cc(CCN)c2c1,8.96,
CCCNCCc1c[nH]c2ccc(C(C)(C)C)cc12,8.21,
CN[C@@H]1CCc2[nH]c3ccc(C(N)=O)cc3c2C1 [FROVATRIPTAN],[…],pKi [3]: 7.21
